# According to ChEMBL document CHEMBL1649124, “Genetic variability among ampC genes from acinetobacter genomic species 3” (Antimicrob Agents Chemother, 2009):
# Legend:
# Assay type in all cases: functional
# Acinetobacter pittii [1] = experiment: Antibacterial activity against Acinetobacter genomosp. 3 isolate 14 by Etest method
# Procedure, shortened: (§1)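 MICs for AG3 clinical isolates were read by Etest following the manufacturer's instructions. Isolates were stored at –80°C in 10% Brucella glycerol broth before testing.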
# Acinetobacter pittii [2] = experiment: Antibacterial activity against Acinetobacter genomosp. 3 isolate 20 by Etest method; procedure, shortened: as §1
# Acinetobacter pittii [3] = experiment: Antibacterial activity against Acinetobacter genomosp. 3 isolate 21 by Etest method; procedure, shortened: as §1
# Acinetobacter pittii [4] = experiment: Antibacterial activity against Acinetobacter genomosp. 3 isolate 56 by Etest method; procedure, shortened: as §1
# Acinetobacter pittii [5] = experiment: Antibacterial activity against Acinetobacter genomosp. 3 isolate 65 by Etest method; procedure, shortened: as §1
# Acinetobacter pittii [6] = experiment: Antibacterial activity against Acinetobacter genomosp. 3 isolate 20 by Etest method in presence of efflux pump inhibitor PAN
# Acinetobacter pittii [7] = experiment: Antibacterial activity against Acinetobacter genomosp. 3 isolate 20 by Etest method in efflux pump inhibitor CCCP
# Acinetobacter pittii [8] = experiment: Antibacterial activity against Acinetobacter genomosp. 3 isolate 21 by Etest method in presence of efflux pump inhibitor PAN
# Acinetobacter pittii [9] = experiment: Antibacterial activity against Acinetobacter genomosp. 3 isolate 21 by Etest method in presence of efflux pump inhibitor CCCP
# Acinetobacter pittii [10] = experiment: Antibacterial activity against Acinetobacter genomosp. 3 isolate 56 by Etest method in presence of efflux pump inhibitor CCCP
# Acinetobacter pittii [11] = experiment: Antibacterial activity against Acinetobacter genomosp. 3 isolate 60 by Etest method in presence of cloxacillin; procedure, shortened: as §1
# Acinetobacter pittii [12] = experiment: Antibacterial activity against Acinetobacter genomosp. 3 isolate 65 by Etest method in presence of efflux pump inhibitor CCCP
# Acinetobacter pittii [13] = experiment: Antibacterial activity against Acinetobacter genomosp. 3 isolate 67 by Etest method in presence of cloxacillin; procedure, shortened: as §1
# Acinetobacter pittii [14] = experiment: Antibacterial activity against Acinetobacter genomosp. 3 isolate 67 by Etest method in presence of efflux pump inhibitor PAN
# Acinetobacter pittii [15] = experiment: Antibacterial activity against Acinetobacter genomosp. 3 isolate 69 by Etest method in presence of cloxacillin; procedure, shortened: as §1
# Acinetobacter pittii [16] = experiment: Antibacterial activity against Acinetobacter genomosp. 3 isolate 109 by Etest method in presence of cloxacillin; procedure, shortened: as §1
# Acinetobacter pittii [17] = experiment: Antibacterial activity against Acinetobacter genomosp. 3 isolate 109 by Etest method in presence of efflux pump inhibitor PAN
# Acinetobacter pittii [18] = experiment: Antibacterial activity against Acinetobacter genomosp. 3 isolate 128 by Etest method in presence of efflux pump inhibitor CCCP
# Acinetobacter pittii [19] = experiment: Antibacterial activity against Acinetobacter genomosp. 3 isolate 195 by Etest method in presence of efflux pump inhibitor PAN
# Acinetobacter pittii [20] = experiment: Antibacterial activity against Acinetobacter genomosp. 3 isolate 195 by Etest method in presence of efflux pump inhibitor CCCP
# Escherichia coli [21] = experiment: Antibacterial activity against Escherichia coli DH5alpha by Etest method
# Procedure, shortened: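 E. coli DH5α host strain, grown at 37°C in LB medium. MICs of β-lactams determined by Etest following the manufacturer's instructions.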
# Acinetobacter pittii [22] = experiment: Antibacterial activity against Acinetobacter genomosp. 3 isolate 109 by Etest method in presence of cloxacillin and efflux pump inhibitor PAN
# Acinetobacter pittii [23] = experiment: Antibacterial activity against Acinetobacter genomosp. 3 isolate 21 by Etest method in presence of cloxacillin and efflux pump inhibitor CCCP
# Acinetobacter pittii [24] = experiment: Antibacterial activity against Acinetobacter genomosp. 3 isolate 52 by Etest method in presence of cloxacillin and efflux pump inhibitor CCCP
# Acinetobacter pittii [25] = experiment: Antibacterial activity against Acinetobacter genomosp. 3 isolate 56 by Etest method in presence of cloxacillin and efflux pump inhibitor PAN
# Acinetobacter pittii [26] = experiment: Antibacterial activity against Acinetobacter genomosp. 3 isolate 56 by Etest method in presence of cloxacillin and efflux pump inhibitor CCCP
# Acinetobacter pittii [27] = experiment: Antibacterial activity against Acinetobacter genomosp. 3 isolate 60 by Etest method in presence of cloxacillin and efflux pump inhibitor PAN
# Acinetobacter pittii [28] = experiment: Antibacterial activity against Acinetobacter genomosp. 3 isolate 60 by Etest method in presence of cloxacillin and efflux pump inhibitor CCCP
# Acinetobacter pittii [29] = experiment: Antibacterial activity against Acinetobacter genomosp. 3 isolate 65 by Etest method in presence of cloxacillin and efflux pump inhibitor PAN
# Acinetobacter pittii [30] = experiment: Antibacterial activity against Acinetobacter genomosp. 3 isolate 65 by Etest method in presence of cloxacillin and efflux pump inhibitor CCCP
# Acinetobacter pittii [31] = experiment: Antibacterial activity against Acinetobacter genomosp. 3 isolate 90 by Etest method in presence of cloxacillin and efflux pump inhibitor PAN
# Acinetobacter pittii [32] = experiment: Antibacterial activity against Acinetobacter genomosp. 3 isolate 69 by Etest method in presence of cloxacillin and efflux pump inhibitor PAN
# Acinetobacter pittii [33] = experiment: Antibacterial activity against Acinetobacter genomosp. 3 isolate 90 by Etest method in presence of cloxacillin and efflux pump inhibitor CCCP
# Acinetobacter pittii [34] = experiment: Antibacterial activity against Acinetobacter genomosp. 3 isolate 103 by Etest method in presence of cloxacillin and efflux pump inhibitor CCCP
# Acinetobacter pittii [35] = experiment: Antibacterial activity against Acinetobacter genomosp. 3 isolate 14 by Etest method in presence of efflux pump inhibitor PAN
# Acinetobacter pittii [36] = experiment: Antibacterial activity against Acinetobacter genomosp. 3 isolate 195 by Etest method in presence of cloxacillin and efflux pump inhibitor CCCP
# Acinetobacter pittii [37] = experiment: Antibacterial activity against Acinetobacter genomosp. 3 isolate 14 by Etest method in presence of cloxacillin; procedure, shortened: as §1
# Acinetobacter pittii [38] = experiment: Antibacterial activity against Acinetobacter genomosp. 3 isolate 14 by Etest method in presence of efflux pump inhibitor CCCP
# Acinetobacter pittii [39] = experiment: Antibacterial activity against Acinetobacter genomosp. 3 isolate 14 by Etest method in presence of cloxacillin and efflux pump inhibitor PAN
# Acinetobacter pittii [40] = experiment: Antibacterial activity against Acinetobacter genomosp. 3 isolate 14 by Etest method in presence of cloxacillin and efflux pump inhibitor […]
# Acinetobacter pittii [41] = experiment: Antibacterial activity against Acinetobacter genomosp. 3 isolate 90 by Etest method; procedure, shortened: as §1
# Acinetobacter pittii [42] = experiment: Antibacterial activity against Acinetobacter genomosp. 3 isolate 103 by Etest method; procedure, shortened: as §1
# Acinetobacter pittii [43] = experiment: Antibacterial activity against Acinetobacter genomosp. 3 isolate 128 by Etest method; procedure, shortened: as §1
# Acinetobacter pittii [44] = experiment: Antibacterial activity against Acinetobacter genomosp. 3 isolate 195 by Etest method; procedure, shortened: as §1
# Escherichia coli [45] = experiment: Antibacterial activity against Escherichia coli DH5alpha carrying ampC gene of Acinetobacter genomosp. 3 isolate 14 by Etest method
# Procedure, shortened: (§2)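 E. coli DH5α expressing the AG3 isolate ampC gene, PCR-amplified (high-fidelity system, 28 cycles) and cloned into BamHI/HindIII sites of pBGS18 (kanamycin marker) under the CTX-M-14 β-lactamase promoter. Grown at 37°C in LB, with kanamycin 50 µg/ml when needed. β-Lactam MICs determined by Etest per the manufacturer's instructions.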
# Escherichia coli [46] = experiment: Antibacterial activity against Escherichia coli DH5alpha carrying ampC gene of Acinetobacter genomosp. 3 isolate 103 by Etest method; procedure, shortened: as §2
# Escherichia coli [47] = experiment: Antibacterial activity against Escherichia coli DH5alpha carrying ampC gene of Acinetobacter genomosp. 3 isolate 195 by Etest method; procedure, shortened: as §2
# Acinetobacter pittii [48] = experiment: Antibacterial activity against Acinetobacter genomosp. 3 isolate 20 by Etest method in presence of cloxacillin and efflux pump inhibitor CCCP
# Acinetobacter pittii [49] = experiment: Antibacterial activity against Acinetobacter genomosp. 3 isolate 20 by Etest method in presence of cloxacillin and efflux pump inhibitor PAN
smiles,measurement,setting,value
CC(=O)OCC1=C(C(=O)O)N2C(=O)[C@@H](NC(=O)Cc3cccs3)[C@H]2SC1 [CEPHALOTHIN],MIC,Acinetobacter pittii [1],> 256 µg/mL
same,MIC,Acinetobacter pittii [2],> 256 µg/mL
same,MIC,Acinetobacter pittii [3],> 256 µg/mL
same,MIC,Acinetobacter pittii [4],> 256 µg/mL
same,MIC,Acinetobacter pittii [5],> 256 µg/mL
same,MIC,Acinetobacter pittii [6],> 256 µg/mL
same,MIC,Acinetobacter pittii [7],> 256 µg/mL
same,MIC,Acinetobacter pittii [8],> 256 µg/mL
same,MIC,Acinetobacter pittii [9],> 256 µg/mL
same,MIC,Acinetobacter pittii [10],96 µg/mL
same,MIC,Acinetobacter pittii [11],> 256 µg/mL
same,MIC,Acinetobacter pittii [12],128 µg/mL
same,MIC,Acinetobacter pittii [13],128 µg/mL
same,MIC,Acinetobacter pittii [14],> 256 µg/mL
same,MIC,Acinetobacter pittii [15],> 256 µg/mL
same,MIC,Acinetobacter pittii [16],128 µg/mL
same,MIC,Acinetobacter pittii [17],> 256 µg/mL
same,MIC,Acinetobacter pittii [18],> 256 µg/mL
same,MIC,Acinetobacter pittii [19],> 256 µg/mL
same,MIC,Acinetobacter pittii [20],> 256 µg/mL
same,MIC,Escherichia coli [21],3 µg/mL
same,MIC,Acinetobacter pittii [22],128 µg/mL
same,MIC,Acinetobacter pittii [23],48 µg/mL
same,MIC,Acinetobacter pittii [24],12 µg/mL
same,MIC,Acinetobacter pittii [25],> 256 µg/mL
same,MIC,Acinetobacter pittii [26],16 µg/mL
same,MIC,Acinetobacter pittii [27],> 256 µg/mL
same,MIC,Acinetobacter pittii [28],28 µg/mL
same,MIC,Acinetobacter pittii [29],128 µg/mL
same,MIC,Acinetobacter pittii [30],24 µg/mL
same,MIC,Acinetobacter pittii [31],64 µg/mL
same,MIC,Acinetobacter pittii [32],> 256 µg/mL
same,MIC,Acinetobacter pittii [33],24 µg/mL
same,MIC,Acinetobacter pittii [34],24 µg/mL
same,MIC,Acinetobacter pittii [35],> 256 µg/mL
same,MIC,Acinetobacter pittii [36],96 µg/mL
same,MIC,Acinetobacter pittii [37],128 µg/mL
same,MIC,Acinetobacter pittii [38],> 256 µg/mL
same,MIC,Acinetobacter pittii [39],128 µg/mL
same,MIC,Acinetobacter pittii [40],24 µg/mL
same,MIC,Acinetobacter pittii [41],> 256 µg/mL
same,MIC,Acinetobacter pittii [42],> 256 µg/mL
same,MIC,Acinetobacter pittii [43],> 256 µg/mL
same,MIC,Acinetobacter pittii [44],> 256 µg/mL
same,MIC,Escherichia coli [45],> 256 µg/mL
same,MIC,Escherichia coli [46],> 256 µg/mL
same,MIC,Escherichia coli [47],> 256 µg/mL
same,MIC,Acinetobacter pittii [48],24 µg/mL
same,MIC,Acinetobacter pittii [49],> 256 µg/mL
C[C@@H](O)[C@H]1C(=O)N2C(C(=O)O)=C(S[C@@H]3CN[C@H](C(=O)N(C)C)C3)[C@H](C)[C@H]12 [MEROPENEM],MIC,Acinetobacter pittii [1],0.5 µg/mL
same,MIC,Acinetobacter pittii [2],6 µg/mL
same,MIC,Acinetobacter pittii [3],1 µg/mL
same,MIC,Acinetobacter pittii [4],0.38 µg/mL
same,MIC,Acinetobacter pittii [5],0.5 µg/mL
same,MIC,Acinetobacter pittii [6],3 µg/mL
same,MIC,Acinetobacter pittii [7],4 µg/mL
same,MIC,Acinetobacter pittii [8],0.47 µg/mL
same,MIC,Acinetobacter pittii [9],0.5 µg/mL
same,MIC,Acinetobacter pittii [10],0.25 µg/mL
same,MIC,Acinetobacter pittii [11],0.75 µg/mL
same,MIC,Acinetobacter pittii [12],0.25 µg/mL
same,MIC,Acinetobacter pittii [13],0.25 µg/mL
same,MIC,Acinetobacter pittii [14],0.25 µg/mL
same,MIC,Acinetobacter pittii [15],0.19 µg/mL
same,MIC,Acinetobacter pittii [16],0.25 µg/mL
same,MIC,Acinetobacter pittii [17],0.25 µg/mL
same,MIC,Acinetobacter pittii [18],0.19 µg/mL
same,MIC,Acinetobacter pittii [19],1 µg/mL
same,MIC,Acinetobacter pittii [20],0.5 µg/mL
same,MIC,Escherichia coli [21],0.008 µg/mL
same,MIC,Acinetobacter pittii [22],0.38 µg/mL
same,MIC,Acinetobacter pittii [23],0.25 µg/mL
same,MIC,Acinetobacter pittii [24],0.094 µg/mL
same,MIC,Acinetobacter pittii [25],0.38 µg/mL
same,MIC,Acinetobacter pittii [26],0.125 µg/mL
same,MIC,Acinetobacter pittii [27],0.75 µg/mL
same,MIC,Acinetobacter pittii [28],0.25 µg/mL
same,MIC,Acinetobacter pittii [29],0.38 µg/mL
same,MIC,Acinetobacter pittii [30],0.19 µg/mL
same,MIC,Acinetobacter pittii [31],0.25 µg/mL
same,MIC,Acinetobacter pittii [32],0.38 µg/mL
same,MIC,Acinetobacter pittii [33],0.38 µg/mL
same,MIC,Acinetobacter pittii [34],1 µg/mL
same,MIC,Acinetobacter pittii [35],0.25 µg/mL
same,MIC,Acinetobacter pittii [36],0.38 µg/mL
same,MIC,Acinetobacter pittii [37],0.25 µg/mL
same,MIC,Acinetobacter pittii [38],0.25 µg/mL
same,MIC,Acinetobacter pittii [39],0.38 µg/mL
same,MIC,Acinetobacter pittii [40],0.25 µg/mL
same,MIC,Acinetobacter pittii [41],0.75 µg/mL
same,MIC,Acinetobacter pittii [42],3 µg/mL
same,MIC,Acinetobacter pittii [43],0.19 µg/mL
same,MIC,Acinetobacter pittii [44],1 µg/mL
same,MIC,Escherichia coli [45],0.023 µg/mL
same,MIC,Escherichia coli [46],0.023 µg/mL
same,MIC,Escherichia coli [47],0.032 µg/mL
same,MIC,Acinetobacter pittii [48],1.5 µg/mL
same,MIC,Acinetobacter pittii [49],3 µg/mL
